From ChEMBL document CHEMBL1128599, “Nucleoside conjugates. 14. Synthesis and antitumor activity of 1-beta-D-arabinofuranosylcytosine conjugates of ether lipids with improved water solubility” (J Med Chem, 1995)
Where “and” joins values, the source holds several entries; their conditions need not be identical. Equal entries are not always repeated.

How the values were obtained:
Mus musculus [1] = assay: Antitumor activity at 300 mg/kg/day on a 1 day treatment schedule, qd against L1210 infected mice by shaking method was expressed as increase in life span (ILS); type: functional; conditions: L1210, 24 h
Procedure, shortened: (§1)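 Male DBA/2Ros mice (20–29 g, groups of 6) got 1 × 10⁶ L1210 leukemia cells ip on day 0. Ip treatment started day 1. Conjugate was shaken in sterile water for 2 h at room temperature, then 0.22 μm filtered. Mice were observed 45 days. Read-outs were median survival T/C with ILS = (T/C − 1) × 100, or 45-day survivors.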

Mus musculus [2] = assay: Number of mice (out of 6 mice) survived after treatment with 150 mg/kg/day of compound on 1, 5, 9 day by shaking method treatment schedule for 45 days; type: functional; procedure, shortened: as §1
[3] = Solubility in water determined by UV absorption at 272 nm; type: physicochemical; conditions: read-out: S
Mus musculus [4] = assay: Antitumor activity at 150 mg/kg/day on 1, 5, 9 day treatment schedule, qd against L1210 infected mice by shaking method was expressed as increase in life span (ILS); type: functional; conditions: L1210, 216 h; procedure, shortened: as §1
Mus musculus [5] = assay: Number of mice (out of 6 mice) survived after treatment with 300 mg/kg/day of compound on a 1 day by shaking method treatment schedule for 45 days; type: functional; procedure, shortened: as §1
Mus musculus [6] = assay: Number of mice (out of 6 mice) survived after treatment with 300 mg/kg/day of compound on a 1 day by sonication method treatment schedule for 45 days; type: functional
Procedure, shortened: (§2)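 L1210 cells (1 × 10⁶) were inoculated ip into male DBA/2Ros mice (20–29 g, 6 per group) on day 0. Ip dosing began day 1. Conjugate in water suspension was sonicated 2 min (20–60 °C), then 0.22 μm filtered. Over a 45-day observation, read-outs were median survival T/C, ILS = (T/C − 1) × 100, or number alive at day 45.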

Mus musculus [7] = assay: Antitumor activity at 300 mg/kg/day on a 1 day treatment schedule, qd against L1210 infected mice by sonication method was expressed as increase in life span (ILS); type: functional; conditions: L1210, 24 h; procedure, shortened: as §2
Mus musculus [8] = assay: Antitumor activity at 150 mg/kg/day on 1, 5, 9 day treatment schedule, qd against L1210 infected mice by sonication method was expressed as increase in life span (ILS); type: functional; conditions: L1210, 216 h; procedure, shortened: as §2
Mus musculus [9] = assay: Number of mice (out of 6 mice) survived after treatment with 150 mg/kg/day of compound on 1, 5, 9 day by sonication method treatment schedule for 45 days; type: functional; procedure, shortened: as §2
Mus musculus [10] = assay: Number of mice (out of 6 mice) survived after treatment with 300 mg/kg/day of compound on a 1 day treatment schedule for 45 days; type: functional
Procedure, shortened: (§3)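 Groups of 6 male DBA/2Ros mice (20–29 g) were inoculated ip on day 0 with 1 × 10⁶ L1210 cells. Conjugate was given ip as a shaken or sonicated aqueous solution from day 1, over a wide dose range. Optimal-dose results are reported as ILS = (T/C − 1) × 100 from median survival, or as 45-day survivors.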

Mus musculus [11] = assay: Number of mice (out of 6 mice) survived after treatment with 150 mg/kg/day of compound on 1, 5, 9 day treatment schedule for 45 days; type: functional; procedure, shortened: as §3
Mus musculus [12] = assay: Antitumor activity at 300 mg/Kg/day on a 1 day treatment schedule, qd against L1210 infected mice was expressed as increase in life span (ILS); type: functional; conditions: L1210, 24 h; procedure, shortened: as §3
Mus musculus [13] = assay: Antitumor activity at 150 mg/kg/day on 1, 5, 9 day treatment schedule, qd against L1210 infected mice was expressed as increase in life span (ILS); type: functional; conditions: L1210, 216 h; procedure, shortened: as §3
Mus musculus [14] = assay: Number of mice (out of 6 mice) survived after treatment with 200 mg/kg/day of compound on a 1 day treatment schedule for 45 days; type: functional; procedure, shortened: as §3
Mus musculus [15] = assay: Number of mice (out of 6 mice) survived after treatment with 200 mg/kg/day of compound on a 1,7 day treatment schedule for 45 days; type: functional; procedure, shortened: as §3
Mus musculus [16] = assay: Antitumor activity at 200 mg/kg/day on a 1 day treatment schedule, qd against L1210 infected mice was expressed as increase in life span (ILS); type: functional; conditions: L1210, 24 h; procedure, shortened: as §3
Mus musculus [17] = assay: Antitumor activity at 200 mg/kg/day on a 1,7 day treatment schedule, qd against L1210 infected mice was expressed as increase in life span (ILS); type: functional; procedure, shortened: as §3
Mus musculus [18] = assay: Antitumor activity at 300 mg/kg/day on a 1,7 day treatment schedule, qd against L1210 infected mice was expressed as increase in life span (ILS); type: functional; procedure, shortened: as §3
Mus musculus [19] = assay: Antitumor activity at 200 mg/kg/day on a 1 day treatment schedule, qd against L1210 infected mice by shaking method was expressed as increase in life span (ILS); type: functional; conditions: L1210, 24 h; procedure, shortened: as §1
Mus musculus [20] = assay: Number of mice (out of 6 mice) survived after treatment with 300 mg/kg/day of compound on a 1,7 day treatment schedule for 45 days; type: functional; procedure, shortened: as §3
Mus musculus [21] = assay: Antitumor activity at 300 mg/kg/day on a 1,7 day treatment schedule, qd against L1210 infected mice by shaking method was expressed as increase in life span (ILS); type: functional; procedure, shortened: as §1
Mus musculus [22] = assay: Antitumor activity at 200 mg/kg/day on a 1 day treatment schedule, qd against L1210 infected mice by sonication method was expressed as increase in life span (ILS); type: functional; conditions: L1210, 24 h; procedure, shortened: as §2

| Structure (SMILES) | solubility [3] | No. of mice (Mus musculus [10]) | No. of mice (Mus musculus [11]) | ILS at 150 mg/kg/day (Mus musculus [13]) | No. of mice (Mus musculus [14]) | ILS at 200 mg/kg/day (Mus musculus [16]) | further results |
| --- | --- | --- | --- | --- | --- | --- | --- |
| CCCCCCCCCCCCCCCCOCC(COP(=O)([O-])OP(=O)([O-])OC[C@H]1OC(n2ccc(N)nc2=O)[C@@H](O)[C@@H]1O)OC(=O)CCCCCCCCCCCCC.[Na+].[Na+] (stereo not given in full) | > 107 mM |  |  |  |  |  | ILS at 300 mg/kg/day (Mus musculus [1]): 258%; No. of mice (Mus musculus [2]): 5; ILS at 150 mg/kg/day (Mus musculus [4]): > 463%; No. of mice (Mus musculus [5]): 1; No. of mice (Mus musculus [6]): 3; ILS at 300 mg/kg/day (Mus musculus [7]): > 464%; ILS at 150 mg/kg/day (Mus musculus [8]): > 463%; No. of mice (Mus musculus [9]): 4 |
| CCCCCCCCCCCCCCOCC(COP(=O)([O-])OP(=O)([O-])OC[C@H]1OC(n2ccc(N)nc2=O)[C@@H](O)[C@@H]1O)OC(=O)CCCCCCCCCCCCC.[Na+].[Na+] (stereo not given in full) | > 121 mM | 0 | 1 | 125% |  |  | ILS at 300 mg/kg/day (Mus musculus [12]): 178% |
| CCCCCCCCCCCCCCCC(=O)OC(COCCCCCCCCCCCC)COP(=O)([O-])OP(=O)([O-])OC[C@H]1OC(n2ccc(N)nc2=O)[C@@H](O)[C@@H]1O.[Na+].[Na+] (stereo not given in full) | > 131 mM |  | 3 | > 313% | 0 | 128% | No. of mice (Mus musculus [15]): 0; ILS at 200 mg/kg/day (Mus musculus [17]): 286% |
| CCCCCCCCCCCCCCCCOCC(COP(=O)([O-])OP(=O)([O-])OC[C@H]1OC(n2ccc(N)nc2=O)[C@@H](O)[C@@H]1O)OC(=O)CCCCCCCCCCC.[Na+].[Na+] (stereo not given in full) | > 132 mM | 0 | 5 | > 463% |  |  | ILS at 300 mg/kg/day (Mus musculus [18]): > 350%; No. of mice (Mus musculus [15]): 3; ILS at 300 mg/kg/day (Mus musculus [12]): 119% |
| CCCCCCCCCCCCCC(=O)OC(COCCCCCCCCCCCC)COP(=O)([O-])OP(=O)([O-])OC[C@H]1OC(n2ccc(N)nc2=O)[C@@H](O)[C@@H]1O.[Na+].[Na+] (stereo not given in full) | > 146 mM |  | 3 | > 394% | 0 | 69% |  |
| CCCCCCCCCCCCCCCC(=O)OC(COCCCCCCCCCCCCCC)COP(=O)([O-])OP(=O)([O-])OC[C@H]1OC(n2ccc(N)nc2=O)[C@@H](O)[C@@H]1O.[Na+].[Na+] (stereo not given in full) | > 43 mM | 4 and 2 | 3 and 5 |  | 2 and 1 |  | ILS at 300 mg/kg/day (Mus musculus [1]): > 543%; ILS at 200 mg/kg/day (Mus musculus [19]): 275%; ILS at 150 mg/kg/day (Mus musculus [4]): > 350%; No. of mice (Mus musculus [20]): 1; ILS at 300 mg/kg/day (Mus musculus [21]): 107%; ILS at 300 mg/kg/day (Mus musculus [7]): > 206%; ILS at 150 mg/kg/day (Mus musculus [8]): > 463%; ILS at 200 mg/kg/day (Mus musculus [22]): 206% |
| CCCCCCCCCCCCCCCCOCC(COP(=O)([O-])OP(=O)([O-])OC[C@H]1OC(n2ccc(N)nc2=O)[C@@H](O)[C@@H]1O)OC(=O)CCCCCCCCCCCCCCC.[Na+].[Na+] (stereo not given in full) | 0.13 mM |  | 3 | 306% | 3 | > 250% |  |
